The test system of assay [1] is Digitaria sanguinalis. The experiment in a line: Herbicidal activity against Digitaria sanguinalis (hairy crabgrass) assessed as growth inhibition at 1 kg/ha preemergence treatment by glasshouse test. The class given is functional. The conditions noted are these: pre-emergence, read-out: GI. In outline:
(§1)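 Glasshouse screen with pre- or postemergence application at 1.0 kg/ha. Result given as percent inhibition of plant growth; norflurazon and glyphosate used as controls.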

For assay [2], the system named is Fusarium graminearum. The experiment in a line: Fungicidal activity against Fusarium graminearum assessed as inhibition of mycelia growth at 2 ppm. The class given is functional, organism-based. In outline: (§2)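 Mycelial growth test in 96-well plates: compound incorporated into artificial growth medium at 2 ppm, two replicates per rate. Each well scored 99 for complete, 55 for partial or 0 for no inhibition. Values are the mean across replicates; azoxystrobin and prochloraz used as positive controls.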

Assay [3] concerns Digitaria sanguinalis. Nature of the assay: Herbicidal activity against Digitaria sanguinalis (hairy crabgrass) assessed as growth inhibition at 1 kg/ha postemergence treatment by glasshouse test. The following applies: post-emergence, read-out: GI. It is filed as functional. An outline of the steps: as §1
The test system of assay [4] is Phytophthora infestans. Nature of the assay: Fungicidal activity against Phytophthora infestans assessed as inhibition of mycelia growth at 200 ppm. It is filed as functional, organism-based.
Assay [5] concerns Poa annua. Nature of the assay: Herbicidal activity against Poa annua assessed as growth inhibition at 32 ppm by 96-well plate test. The class given is functional. The conditions noted are these: read-out: GI. In outline:
(§3)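 96-well plate herbicide screen: Arabidopsis thaliana at 10 ppm and Poa annua at 32 ppm, two replicates. Plates incubated seven days in a controlled-environment cabinet. Each replicate scored 0 (no visible effect) or 99 (herbicidal effect); values are the mean of the two. Atrazine used as reference.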

For assay [6], the system named is Stellaria media. The experiment in a line: Herbicidal activity against Stellaria media assessed as growth inhibition at 1 kg/ha postemergence treatment by glasshouse test. The class given is functional. The conditions noted are these: post-emergence, read-out: GI. In outline: as §1
Assay [7] relates to Amaranthus retroflexus. The experiment in a line: Herbicidal activity against Amaranthus retroflexus assessed as growth inhibition at 1 kg/ha preemergence treatment by glasshouse test. It is filed as functional. The following applies: pre-emergence, read-out: GI. An outline of the steps: as §1
Assay [8] has as its system Echinochloa crus-galli. The experiment in a line: Herbicidal activity against Echinochloa crus-galli (barnyard grass) at 1.5 kg/ha preemergence treatment measured after 10 days by glasshouse test. The class given is functional. The following applies: pre-emergence, 240 h. An outline of the steps: (§4)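 Glasshouse pre/postemergence test, each treatment in triplicate. Above-ground fresh weight measured 10 days after treatment. Result expressed as percent inhibition versus control, from 0 (no control) to 100 (complete control); glyphosate used as positive control.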

Assay [9] has as its system Amaranthus retroflexus. Nature of the assay: Herbicidal activity against Amaranthus retroflexus assessed as growth inhibition at 1 kg/ha postemergence treatment by glasshouse test. It is filed as functional. The following applies: post-emergence, read-out: GI. In outline:
as §1

For assay [10], the system named is Brassica napus. Nature of the assay: Herbicidal activity against Brassica napus (oilseed rape) at 1.5 kg/ha postemergence treatment measured after 10 days by glasshouse test. The class given is functional. The conditions noted are these: post-emergence, 240 h. In outline:
as §4

Assay [11] concerns Brassica napus. Nature of the assay: Herbicidal activity against Brassica napus (oilseed rape) at 1.5 kg/ha preemergence treatment measured after 10 days by glasshouse test. The class given is functional. The conditions noted are these: pre-emergence, 240 h. In outline: as §4
Assay [12] deals with Zymoseptoria tritici. Nature of the assay: Fungicidal activity against Zymoseptoria tritici assessed as inhibition of mycelia growth at 100 ppm. It is filed as functional, organism-based.
Assay [13] has as its system Echinochloa crus-galli. Nature of the assay: Herbicidal activity against Echinochloa crus-galli (barnyard grass) at 1.5 kg/ha postemergence treatment measured after 10 days by glasshouse test. It is filed as functional. The conditions noted are these: post-emergence, 240 h. An outline of the steps:
as §4

Assay [14] deals with Pythium dissimile. Nature of the assay: Fungicidal activity against Pythium dissimile assessed as inhibition of mycelia growth at 2 ppm. The class given is functional, organism-based. An outline of the steps: as §2
The test system of assay [15] is Lolium perenne. Nature of the assay: Herbicidal activity against Lolium perenne (perennial ryegrass) assessed as growth inhibition at 1 kg/ha preemergence treatment by glasshouse test. The class given is functional. The following applies: pre-emergence, read-out: GI. An outline of the steps:
as §1

For assay [16], the system named is Alternaria solani. Nature of the assay: Fungicidal activity against Alternaria solani assessed as inhibition of mycelia growth at 2 ppm. It is filed as functional, organism-based. An outline of the steps:
as §2

In assay [17] the test system is Arabidopsis thaliana. The experiment in a line: Herbicidal activity against Arabidopsis thaliana assessed as growth inhibition at 10 ppm by 96-well plate test. It is filed as functional. The following applies: read-out: GI. An outline of the steps: as §3
Assay [18] concerns Heliothis virescens. The experiment in a line: Insecticidal activity against Lepidoptera Heliothis virescens (tobacco budworm) assessed as mortality at 1000 ppm by leaf-disk assay. The class given is functional, organism-based. An outline of the steps:
(§5)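 Leaf-disk assay at 1000 ppm, three replicates. Plates kept 5–9 days in controlled-environment cabinets. Mortality judged against untreated wells: 99 for significant mortality, 0 otherwise. Values are the mean of three; thiamethoxam and indoxacarb used as positive controls.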

The test system of assay [19] is Stellaria media. Nature of the assay: Herbicidal activity against Stellaria media assessed as growth inhibition at 1 kg/ha preemergence treatment by glasshouse test. It is filed as functional. The conditions noted are these: pre-emergence, read-out: GI. An outline of the steps:
as §1

Assay [20] has as its system Lolium perenne. Nature of the assay: Herbicidal activity against Lolium perenne (perennial ryegrass) assessed as growth inhibition at 1 kg/ha postemergence treatment by glasshouse test. It is filed as functional. The following applies: post-emergence, read-out: GI. An outline of the steps:
as §1

Assay [21] concerns Botrytis cinerea. The experiment in a line: Fungicidal activity against Botryotinia fuckeliana assessed as inhibition of mycelia growth at 2 ppm. It is filed as functional, organism-based. In outline: as §2
The test system of assay [22] is Aphididae. Nature of the assay: Insecticidal activity against Aphididae (aphids) assessed as mortality at 1000 ppm by leaf-disk assay. It is filed as functional, organism-based. In outline: as §5
Assay [23] concerns Uromyces viciae-fabae. Nature of the assay: Fungicidal activity against Uromyces viciae-fabae assessed as inhibition of mycelia growth at 100 ppm. The class given is functional, organism-based. In outline: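 Leaf-piece assay on bean at 100 ppm, with compound applied before spore inoculation and two replicates. Each well scored 99 for complete inhibition, 55 for partial and 0 for none; value is the mean score across replicates.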

Calls of active or inactive are those of the source. The calls are words filed in the database; no cut-off is given here.

With `CSc1nc(NCc2ccc(Cl)nc2)nc(NC(C)C)n1`, the inhibition of growth at 1000 g/ha in assay [1] stood at 0%; in assay [3], 90%; in assay [6], 100%; in [7], 100%; in [9], 70%; in [15], 10%. Moreover, the figures for the inhibition of growth at 1000 g/ha in [19] and in assay [20] were 90% and 50%, respectively. The inhibition entry in [2], in assay [4], in [12], in [14] and in assay [16] was “inactive” throughout. For the same molecule, the inhibition of growth at 32 ppm in [5] was determined as 0%. The inhibition at 1500 g/ha stood at 88.6% in assay [8], 100% in assay [10], 100% in [11] and 88.6% in [13]. Moreover, the inhibition of growth at 10 ppm in assay [17] was determined as 99%. Besides, the mortality result in assay [18] was “inactive”. In addition, the inhibition result in [21] is “Active”.
As to `CC(C)Nc1nc(Cl)nc(NCC2CCCO2)n1` (centres undefined), the inhibition at 1500 g/ha in [8] was 46.4%; in assay [10], 100%; in assay [11], 100%; in assay [13], 41.3%.
Consider `CC(C)Nc1nc(Cl)nc(NCc2cc(-c3ccccc3)no2)n1`, for which the inhibition result in assay [2], in [4], in [14] and in [16] was “inactive” each time. The mortality result in assay [22] was “inactive”. Further, the inhibition at 1500 g/ha in assay [8] is 4.3%; in assay [10], 42.4%; in [11] it was 20.1%; in assay [13], 17.7%. Besides, the mortality entry in assay [18] was “Active”.
With `O=C(O)CNCP(=O)(O)O` [GLYPHOSATE], the inhibition of growth at 1000 g/ha in [1] worked out at 0%; in [3] it was 90%; in [6] it was 80%; in assay [7], 90%; in assay [9], 90%; in assay [15], 0%. Also, the inhibition of growth at 1000 g/ha in assay [19] came out at 0%; in assay [20] it was 80%.
On to `CSc1nc(NCc2ccc(F)cc2)nc(NC(C)C)n1`, for which the inhibition of growth at 1000 g/ha worked out at 0% in assay [1]; 80% in assay [3]; 100% in assay [6]; 100% in [7]; 100% in assay [9]; 50% in assay [15]. For the same molecule, the results for the inhibition of growth at 1000 g/ha in assay [19] and in assay [20] were 90% and 80%, respectively. Further, the inhibition result in assay [2], in assay [4], in assay [12], in assay [14] and in assay [21] was “inactive” throughout. Moreover, the mortality result in assay [22] and in assay [18] was “inactive” in each case. In addition, the inhibition of growth at 32 ppm in [5] turned out to be 0%. For the same molecule, the inhibition at 1500 g/ha in assay [8] worked out at 21.4%; in assay [10], 100%; in assay [11], 100%; in assay [13], 100%. For the same molecule, the inhibition of growth at 10 ppm in assay [17] was determined as 99%.
As for `CCNc1nc(NC(C)C)nc(SC)n1` [AMETRYNE], the inhibition of growth at 1000 g/ha stood at 90% in [1]; 100% in assay [3]; 100% in [6]; 100% in [7]; 100% in assay [9]; 90% in [15]. Also, the inhibition of growth at 1000 g/ha was 90% in [19] and 100% in [20]. For the same molecule, the inhibition result in assay [2], in assay [4], in assay [12], in assay [14] and in [16] was “inactive” throughout. The mortality result in assay [22] and in assay [18] was “inactive” throughout. For the same molecule, the inhibition of growth at 32 ppm in assay [5] was 0%. In addition, the inhibition at 1500 g/ha in assay [8], in assay [10], in [11] and in [13] was 100% in each case. Also, in [17], the inhibition of growth at 10 ppm was 99%.
Take `CSc1nc(NCc2cnc(Br)s2)nc(NC(C)C)n1`: the inhibition at 1500 g/ha was 74.6% in [8], 100% in assay [10], 87.1% in assay [11] and 92% in assay [13].
Consider `CCNc1nc(Cl)nc(NC(C)C)n1` [ATRAZINE], for which the inhibition of growth at 1000 g/ha in assay [1] was 0%; in assay [3], 70%; in [6] it was 100%; in assay [7], 100%; in [9] it was 100%; in assay [15], 80%. In addition, the inhibition of growth at 1000 g/ha was 90% in [19] and 100% in [20]. Besides, the inhibition result in assay [2], in [4], in assay [14], in assay [16] and in assay [21] was “inactive” throughout. In addition, the inhibition of growth at 32 ppm in assay [5] came out at 0%. Besides, the inhibition at 1500 g/ha in assay [8], in assay [10], in assay [11] and in assay [13] was 100% throughout. Besides, in assay [17], the inhibition of growth at 10 ppm is 99%. For the same molecule, in assay [18], the mortality entry was “inactive”.
In the case of `CC(C)Nc1nc(Cl)nc(NCc2cnc(Br)s2)n1`, the inhibition entry in [2], in assay [4], in [12], in assay [14], in [16] and in [23] was “inactive” throughout. In addition, the inhibition result in [21] was “inactive”. Further, the mortality result in assay [22] and in assay [18] was “inactive” in each case. Also, the inhibition at 1500 g/ha amounted to 11.3% in assay [8], 10% in assay [10], 5.2% in assay [11] and 10.4% in [13].
For the molecule `CNc1cnn(-c2cccc(C(F)(F)F)c2)c(=O)c1Cl` [NORFLURAZONE], the inhibition of growth at 32 ppm in assay [5] is 99%. Moreover, the inhibition of growth at 10 ppm in assay [17] was determined as 99%.

The values are drawn from ChEMBL document CHEMBL3046679, “Design, synthesis, and biological activities of arylmethylamine substituted chlorotriazine and methylthiotriazine compounds” (J Agric Food Chem, 2011).
